# Source: ChEMBL document CHEMBL4706499, “PTG-0861: A novel HDAC6-selective inhibitor as a therapeutic strategy in acute myeloid leukaemia” (Eur J Med Chem, 2020)
# The source made the active and inactive calls. No cut-off for these calls is given here.
# Columns and labels:
# [1] = Cytotoxicity against human MRC9 cells measured after 72 hrs by spectrophotometer method; format: cell-based; conditions: MRC9, 72 h
# MV4-11 [2] = assay: Cytotoxicity against human MV4-11 cells measured after 72 hrs by spectrophotometer method; format: functional, cell-based; conditions: MV4-11, 72 h
# Histone deacetylase 6 = molecular target: T1, Histone deacetylase 6 (Danio rerio, UniProt F8W4B7); assay: Inhibition of N-terminal 6 His-SUMO tagged Zebrafish HDAC6 CD2 domain expressed in Escherichia coli BL21(DE3) RILP pretreated for 10 mins before FITC-M344 addition and measured after 10 mins by fluorescence polarization competition assay
# T1 sequence (F8W4B7 whole entry): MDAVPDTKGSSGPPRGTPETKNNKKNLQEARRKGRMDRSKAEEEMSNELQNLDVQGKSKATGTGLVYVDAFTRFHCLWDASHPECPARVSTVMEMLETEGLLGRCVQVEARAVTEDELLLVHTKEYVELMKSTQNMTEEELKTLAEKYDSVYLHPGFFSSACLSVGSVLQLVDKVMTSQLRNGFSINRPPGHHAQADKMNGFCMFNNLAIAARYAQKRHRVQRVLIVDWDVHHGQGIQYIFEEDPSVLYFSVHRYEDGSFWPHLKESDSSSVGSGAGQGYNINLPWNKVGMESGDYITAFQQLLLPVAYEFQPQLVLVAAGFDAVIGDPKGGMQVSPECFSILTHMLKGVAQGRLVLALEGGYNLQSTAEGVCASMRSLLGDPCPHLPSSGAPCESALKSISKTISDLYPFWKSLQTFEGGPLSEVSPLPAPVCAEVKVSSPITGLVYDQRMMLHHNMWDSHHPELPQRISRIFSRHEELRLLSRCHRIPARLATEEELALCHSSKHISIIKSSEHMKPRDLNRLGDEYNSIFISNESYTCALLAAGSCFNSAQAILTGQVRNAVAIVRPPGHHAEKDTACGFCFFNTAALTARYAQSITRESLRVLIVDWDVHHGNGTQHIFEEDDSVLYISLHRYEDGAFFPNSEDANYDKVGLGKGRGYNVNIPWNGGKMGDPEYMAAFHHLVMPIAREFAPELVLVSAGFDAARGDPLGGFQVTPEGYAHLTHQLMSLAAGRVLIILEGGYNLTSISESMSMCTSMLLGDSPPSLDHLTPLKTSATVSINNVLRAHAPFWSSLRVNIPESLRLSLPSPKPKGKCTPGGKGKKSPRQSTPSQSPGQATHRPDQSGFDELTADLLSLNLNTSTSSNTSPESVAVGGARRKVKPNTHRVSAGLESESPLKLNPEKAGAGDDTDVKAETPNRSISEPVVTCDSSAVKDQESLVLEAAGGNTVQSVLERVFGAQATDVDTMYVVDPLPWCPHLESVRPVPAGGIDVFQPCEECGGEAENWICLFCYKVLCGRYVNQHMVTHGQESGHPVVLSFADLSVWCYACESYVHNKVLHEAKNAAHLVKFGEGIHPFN
# [3] = Selectivity ratio of IC50 for full length recombinant human HDAC3 to IC50 for full length recombinant human HDAC6
# [4] = Cytotoxicity against human MRC9 cells; format: functional, cell-based
# HUVEC = assay: Cytotoxicity against human HUVEC cells measured after 72 hrs by spectrophotometer method; format: cell-based
# RPMI-8226 = assay: Cytotoxicity against human RPMI-8226 cells measured after 72 hrs by spectrophotometer method; format: functional, cell-based; conditions: RPMI-8226, 72 h
# Fibroblast [5] = assay: Cytotoxicity against pooled human fibroblasts measured after 72 hrs by spectrophotometer method; format: cell-based
# Fibroblast [6] = assay: Cytotoxicity against human fibroblasts measured after 72 hrs by spectrophotometer method; format: cell-based
# MV4-11 [7] = assay: Induction of apoptosis in human MV4-11 cells assessed as late apoptotic cells at 4 microM measured after 18 hrs by Annexin V/Propidium iodide stain based Flow cytometry assay (reference value: 4.91%); format: functional
# [8] = molecular target: Class 1 histone deacetylase (Homo sapiens) (UniProt Q13547+O15379+Q92769+Q9BY41); assay: Inhibition of HDAC class 1 in human MV4-11 cells assessed as upregulation of acetylation of H3 histone at 5 uM measured after 6 hrs by Western blot assay; format: cell-based
# Summary of the method: (§1)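 MV4-11 cells were exposed to a range of concentrations for 6 h. Protein extracts were run on SDS-PAGE and immunoblotted for acetylated α-tubulin, acetylated histone H3 and acetylated histone H4, with HSC70 as the loading reference. A representative blot of three independent experiments is shown.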
# [9] = molecular target: T2, Protein deacetylase HDAC6 (Homo sapiens) (UniProt Q9UBN7); assay: Inhibition of HDAC6 in human MV4-11 cells assessed as increase in acetylation of alpha tubulin at 0.5 uM measured after 6 hrs by Western blot assay relative to histone H3 acetylation; format: cell-based; summary of the method: as §1
# T2 sequence (whole entry): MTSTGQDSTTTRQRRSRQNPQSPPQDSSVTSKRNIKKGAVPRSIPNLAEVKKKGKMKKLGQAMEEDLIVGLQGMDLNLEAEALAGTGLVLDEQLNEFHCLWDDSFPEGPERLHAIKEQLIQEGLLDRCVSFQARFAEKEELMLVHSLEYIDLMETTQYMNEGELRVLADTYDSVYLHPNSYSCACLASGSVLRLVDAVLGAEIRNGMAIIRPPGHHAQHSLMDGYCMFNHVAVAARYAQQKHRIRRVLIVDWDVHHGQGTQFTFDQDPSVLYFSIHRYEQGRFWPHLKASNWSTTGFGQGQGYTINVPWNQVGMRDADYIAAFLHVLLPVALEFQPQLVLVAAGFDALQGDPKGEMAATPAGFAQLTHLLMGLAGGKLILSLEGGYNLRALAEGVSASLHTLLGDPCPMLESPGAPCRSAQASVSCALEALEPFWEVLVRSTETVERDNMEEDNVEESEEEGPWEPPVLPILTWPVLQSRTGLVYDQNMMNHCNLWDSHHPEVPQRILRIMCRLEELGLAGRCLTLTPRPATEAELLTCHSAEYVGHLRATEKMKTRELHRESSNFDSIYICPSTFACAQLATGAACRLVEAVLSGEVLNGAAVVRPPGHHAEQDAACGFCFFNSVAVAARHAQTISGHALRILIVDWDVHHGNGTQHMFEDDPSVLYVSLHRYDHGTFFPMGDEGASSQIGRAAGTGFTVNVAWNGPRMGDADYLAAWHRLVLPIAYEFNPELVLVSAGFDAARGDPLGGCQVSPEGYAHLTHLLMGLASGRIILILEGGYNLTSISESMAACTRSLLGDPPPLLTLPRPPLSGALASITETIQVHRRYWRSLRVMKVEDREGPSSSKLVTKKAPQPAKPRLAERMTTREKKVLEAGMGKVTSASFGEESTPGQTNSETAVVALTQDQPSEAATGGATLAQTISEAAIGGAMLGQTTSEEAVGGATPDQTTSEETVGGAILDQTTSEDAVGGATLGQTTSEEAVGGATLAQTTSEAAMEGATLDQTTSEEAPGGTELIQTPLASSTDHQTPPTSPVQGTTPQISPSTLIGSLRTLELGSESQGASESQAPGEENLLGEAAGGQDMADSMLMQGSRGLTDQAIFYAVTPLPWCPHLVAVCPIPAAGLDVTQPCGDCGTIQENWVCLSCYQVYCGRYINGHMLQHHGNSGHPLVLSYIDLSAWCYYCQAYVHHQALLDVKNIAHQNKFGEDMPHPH
# MM1.S = assay: Cytotoxicity against human MM1.S cells measured after 72 hrs by spectrophotometer method; format: functional, cell-based
# [10] = molecular target: T2, Protein deacetylase HDAC6 (Homo sapiens); assay: Inhibition of HDAC6 in human MV4-11 cells assessed as increase in acetylation of alpha tubulin at 0.5 uM measured after 6 hrs by Western blot assay relative to histone H4 acetylation; format: cell-based; summary of the method: as §1
# [11] = molecular target: T3, Protein deacetylase HDAC6 (Homo sapiens, UniProt Q9UBN7); assay: Inhibition of recombinant full length human HDAC6 expressed in SF9 baculovirus using FAM- labelled acetylated peptide as substrate measured by Electrophoretic mobility shift assay
# T3 sequence (Q9UBN7 whole entry): T2 sequence (whole entry)
# Histone deacetylase 11 = molecular target: T4, Histone deacetylase 11 (Homo sapiens, UniProt Q96DB2); assay: Inhibition of recombinant full length human HDAC11 expressed in SF9 baculovirus using FAM- labelled acetylated peptide as substrate measured by Electrophoretic mobility shift assay
# T4 sequence (Q96DB2 whole entry): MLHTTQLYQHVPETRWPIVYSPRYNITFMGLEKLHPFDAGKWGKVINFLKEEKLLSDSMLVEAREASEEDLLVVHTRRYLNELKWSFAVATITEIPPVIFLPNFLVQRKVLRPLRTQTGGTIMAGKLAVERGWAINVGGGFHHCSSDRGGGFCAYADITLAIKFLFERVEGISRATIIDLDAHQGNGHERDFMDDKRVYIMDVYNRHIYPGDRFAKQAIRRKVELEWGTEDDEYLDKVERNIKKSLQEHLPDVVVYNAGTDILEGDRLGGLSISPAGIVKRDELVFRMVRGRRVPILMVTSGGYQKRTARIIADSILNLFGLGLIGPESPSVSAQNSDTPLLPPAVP
# Histone deacetylase 8 = molecular target: T5, Histone deacetylase 8 (Homo sapiens, UniProt Q9BY41); assay: Inhibition of recombinant full length human HDAC8 expressed in SF9 baculovirus using FAM- labelled acetylated peptide as substrate measured by Electrophoretic mobility shift assay
# T5 sequence (Q9BY41 whole entry): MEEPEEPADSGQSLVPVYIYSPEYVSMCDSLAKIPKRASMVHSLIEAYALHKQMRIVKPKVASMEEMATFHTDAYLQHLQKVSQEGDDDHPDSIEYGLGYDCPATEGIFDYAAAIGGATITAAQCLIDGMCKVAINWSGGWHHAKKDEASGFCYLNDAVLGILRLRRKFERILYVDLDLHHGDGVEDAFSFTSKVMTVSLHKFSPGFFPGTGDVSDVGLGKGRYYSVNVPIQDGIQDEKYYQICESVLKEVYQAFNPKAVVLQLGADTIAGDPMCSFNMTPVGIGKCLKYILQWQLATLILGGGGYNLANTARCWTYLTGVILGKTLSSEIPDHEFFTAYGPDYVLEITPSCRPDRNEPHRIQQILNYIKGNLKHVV
# Histone deacetylase 3 = Histone deacetylase 3 (Homo sapiens, UniProt O15379); assay: Inhibition of recombinant full length human HDAC3 expressed in SF9 baculovirus using FAM- labelled acetylated peptide as substrate measured by Electrophoretic mobility shift assay
# Sequence of Histone deacetylase 3 (O15379 whole entry): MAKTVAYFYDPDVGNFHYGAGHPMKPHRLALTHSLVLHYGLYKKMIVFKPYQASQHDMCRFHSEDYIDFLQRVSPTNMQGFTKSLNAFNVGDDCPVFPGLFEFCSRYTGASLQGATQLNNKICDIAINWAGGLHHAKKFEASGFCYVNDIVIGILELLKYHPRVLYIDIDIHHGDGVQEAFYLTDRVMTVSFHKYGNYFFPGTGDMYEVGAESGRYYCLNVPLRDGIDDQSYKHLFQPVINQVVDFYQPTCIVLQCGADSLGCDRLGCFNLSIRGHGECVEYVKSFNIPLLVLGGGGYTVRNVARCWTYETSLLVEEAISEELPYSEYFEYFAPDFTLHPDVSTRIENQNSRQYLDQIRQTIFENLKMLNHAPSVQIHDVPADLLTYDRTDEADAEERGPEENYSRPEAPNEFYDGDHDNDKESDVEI
# Sequence of Class 1 histone deacetylase (Homo sapiens) (O15379 whole entry, looked up, one chain of several): as the sequence (O15379 whole entry) above
# Sequence of Class 1 histone deacetylase (Homo sapiens) (Q13547 whole entry, looked up, one chain of several): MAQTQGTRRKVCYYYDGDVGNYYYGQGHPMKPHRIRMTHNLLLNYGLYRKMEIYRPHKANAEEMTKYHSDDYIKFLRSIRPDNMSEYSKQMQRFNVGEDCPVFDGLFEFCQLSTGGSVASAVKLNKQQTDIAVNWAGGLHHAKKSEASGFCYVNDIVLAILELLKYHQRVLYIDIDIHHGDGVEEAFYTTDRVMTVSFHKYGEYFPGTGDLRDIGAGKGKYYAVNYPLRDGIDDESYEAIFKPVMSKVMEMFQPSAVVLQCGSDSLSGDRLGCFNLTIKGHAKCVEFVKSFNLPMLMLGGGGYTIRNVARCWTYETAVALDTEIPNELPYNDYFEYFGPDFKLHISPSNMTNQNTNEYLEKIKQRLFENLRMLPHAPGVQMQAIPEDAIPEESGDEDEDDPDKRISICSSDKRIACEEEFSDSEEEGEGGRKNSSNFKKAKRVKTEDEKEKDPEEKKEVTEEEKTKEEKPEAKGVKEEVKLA
# Sequence of Class 1 histone deacetylase (Homo sapiens) (Q92769 whole entry, looked up, one chain of several): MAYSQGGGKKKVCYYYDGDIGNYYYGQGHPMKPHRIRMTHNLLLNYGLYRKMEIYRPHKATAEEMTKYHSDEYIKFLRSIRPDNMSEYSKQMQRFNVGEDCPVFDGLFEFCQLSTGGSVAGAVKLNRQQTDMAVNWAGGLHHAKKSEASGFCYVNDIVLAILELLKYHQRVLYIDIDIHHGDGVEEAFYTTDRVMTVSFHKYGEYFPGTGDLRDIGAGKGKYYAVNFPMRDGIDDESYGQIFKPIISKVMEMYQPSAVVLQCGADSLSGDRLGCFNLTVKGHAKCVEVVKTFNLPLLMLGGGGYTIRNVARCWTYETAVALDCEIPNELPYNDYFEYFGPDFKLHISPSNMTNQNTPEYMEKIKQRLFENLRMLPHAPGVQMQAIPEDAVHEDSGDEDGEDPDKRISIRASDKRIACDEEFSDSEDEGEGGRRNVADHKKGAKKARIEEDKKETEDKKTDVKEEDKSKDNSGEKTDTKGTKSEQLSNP
IC50 (Histone deacetylase 6) [nM],Ratio IC50 [3],inhibition [8],Activity [9],Activity [10],IC50 [11] [nM],IC50 (Histone deacetylase 11) [nM],IC50 (Histone deacetylase 8) [nM],IC50 (Histone deacetylase 3) [nM],SMILES,IC50 [1] [nM],IC50 (MV4-11 [2]) [nM],IC50 [4] [nM],IC50 (HUVEC) [nM],IC50 (RPMI-8226) [nM],IC50 (Fibroblast [5]) [nM],IC50 (Fibroblast [6]) [nM],Activity (MV4-11 [7]) [%],IC50 (MM1.S) [nM]
90,,,,,,,,,O=C(CCCCCCNC(=O)c1cnc(N(c2ccccc2)c2ccccc2)nc1)NO [RICOLINOSTAT],> 15000,656,,,,,,,
269,7.66,,,,,,,,CC(C)(C)c1ccc(C(=O)Nc2ccc(C(=O)NO)cc2)cc1,> 25000,,> 25000,,,,,,
154,,Active,Active,Active,,,,,O=C(CCCCCCNC(=O)c1cnc(N(c2ccccc2)c2ccccc2Cl)nc1)NO [CITARINOSTAT],> 25000,1240,,4900,3160,7400,5700,17,1520
,9.73,,,,22.6,> 1000,220,243,O=C(NO)c1ccc(NC(=O)c2ccc(C(F)(F)F)cc2)cc1,> 5000,880,,,,,,,
,6.7,,,,6.77,> 1000,567,45.4,O=C(NO)c1ccc(NC(=O)c2ccc(F)cc2)cc1,> 25000,3640,,,,,,,
,7.09,,,,41.9,> 1000,622,297,CC(C)(C)c1ccc(S(=O)(=O)NCc2ccc(C(=O)NO)cc2)cc1,> 25000,5030,,,,,,,
